As a reminder, the Ki is a measure of affinity in units of concentration, obtained from inhibition or displacement. Usually IC50 stands for the concentration that inhibits the measured activity by half. The ED50 is the dose that gives a 50% effect, or the effect in half of the subjects.

Experimental findings from ChEMBL document CHEMBL1250436, “Evaluation of N-substitution in 6,7-benzomorphan compounds” (Bioorg Med Chem, 2010) are described below.

The target of experiment [1] is Delta-type opioid receptor (Rattus norvegicus, UniProt P33533). The experiment can be described thus: Displacement of [3H]DPDPE from Sprague-Dawley rat delta opioid receptor by liquid scintillation counting. (In general: Loss of bound radioactivity is the signal in a displacement assay; it reports binding, not function.)
The target in experiment [2] is Kappa-type opioid receptor (Cavia porcellus, UniProt P41144). Nature of the experiment: Displacement of [3H]U69593 from […] kappa opioid receptor in guinea pig cerebella by liquid scintillation counting.
Experiment [3] can be described thus: Selectivity ratio of Ki for kappa opioid receptor in guinea pig cerebella to Ki for mu opioid receptor in Sprague-Dawley rat brain.
The species named for experiment [4] is Rattus norvegicus. The experiment can be described thus: Selectivity ratio of Ki for delta opioid receptor in Sprague-Dawley rat brain to Ki for mu opioid receptor in Sprague-Dawley rat brain.
Experiment [5] concerns the target Mu-type opioid receptor (Rattus norvegicus, UniProt P33535). Nature of the experiment: Displacement of [3H]DAMGO from Sprague-Dawley rat mu opioid receptor by liquid scintillation counting.
Experiment [6] addresses T1, Delta-type opioid receptor (Homo sapiens, UniProt P41143). Nature of the experiment: Agonist activity at delta opioid expressed in HEK293 cells assessed as inhibition of forskolin-stimulated cAMP accumulation at 1 pM to 10 uM relative to control. The experiment is classed as functional, cell-based. For orientation: cAMP levels reflect the balance of adenylyl cyclase and phosphodiesterase activity.

Experiment [7] addresses T2, Mu-type opioid receptor (Homo sapiens, UniProt P35372). The experiment can be described thus: Agonist activity at mu opioid expressed in HEK293 cells assessed as inhibition of forskolin-stimulated cAMP accumulation. The experiment is classed as functional, cell-based.
The target in experiment [8] is T2, Mu-type opioid receptor. The experiment can be described thus: Agonist activity at mu opioid expressed in HEK293 cells assessed as inhibition of forskolin-stimulated cAMP accumulation at 1 pM to 10 uM relative to control. It is filed as functional, cell-based.
Experiment [9] concerns Rattus norvegicus. The experiment can be described thus: Antinociceptive activity in sc dosed Sprague-Dawley rat assessed as thermal-stimulus-induced tail flick latency after 100 mins. The experiment is classed as functional. In outline: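 Male Sprague–Dawley rats (180–200 g) habituated the day before. Radiant-heat IR on lower third of tail. Basal latency 3–4 s, mean of three readings 5 min apart. Cut-off 10 s. Compound given sc, and latencies read at 20, 40, 60, 80 and 100 min. Blinded. ED50 from linear regression of dose–effect, with 95% confidence limits.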
In general terms: Thermal pain tests record how soon the animal reacts.

In experiment [10] the target is T1, Delta-type opioid receptor. The experiment can be described thus: Agonist activity at delta opioid expressed in HEK293 cells assessed as inhibition of forskolin-stimulated cAMP accumulation. The experiment is classed as functional, cell-based.

A value given as a limit tells only on which side of the number the result lay.

Chain of Delta-type opioid receptor (Rattus norvegicus, UniProt P33533) (P33533 whole entry): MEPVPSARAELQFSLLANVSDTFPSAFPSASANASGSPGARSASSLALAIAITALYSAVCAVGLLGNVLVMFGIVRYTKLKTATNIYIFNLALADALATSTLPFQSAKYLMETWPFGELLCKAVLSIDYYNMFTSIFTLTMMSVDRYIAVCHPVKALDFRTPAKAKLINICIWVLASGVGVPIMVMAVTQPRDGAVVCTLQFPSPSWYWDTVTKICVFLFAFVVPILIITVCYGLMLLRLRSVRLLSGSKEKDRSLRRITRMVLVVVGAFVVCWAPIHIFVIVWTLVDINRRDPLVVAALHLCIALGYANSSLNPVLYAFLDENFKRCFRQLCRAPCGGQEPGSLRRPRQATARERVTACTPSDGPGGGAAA
Chain of Kappa-type opioid receptor (P41144 whole entry): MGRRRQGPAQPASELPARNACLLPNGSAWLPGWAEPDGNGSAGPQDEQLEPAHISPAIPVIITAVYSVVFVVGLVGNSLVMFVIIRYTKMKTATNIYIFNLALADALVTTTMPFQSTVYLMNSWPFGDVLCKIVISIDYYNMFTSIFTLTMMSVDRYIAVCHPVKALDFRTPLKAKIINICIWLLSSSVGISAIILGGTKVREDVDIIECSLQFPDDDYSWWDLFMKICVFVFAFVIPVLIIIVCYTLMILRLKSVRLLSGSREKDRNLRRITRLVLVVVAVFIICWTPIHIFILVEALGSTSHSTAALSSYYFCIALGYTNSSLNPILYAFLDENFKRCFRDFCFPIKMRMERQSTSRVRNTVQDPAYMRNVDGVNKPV
Chain of Mu-type opioid receptor (Rattus norvegicus, UniProt P33535) (P33535 whole entry): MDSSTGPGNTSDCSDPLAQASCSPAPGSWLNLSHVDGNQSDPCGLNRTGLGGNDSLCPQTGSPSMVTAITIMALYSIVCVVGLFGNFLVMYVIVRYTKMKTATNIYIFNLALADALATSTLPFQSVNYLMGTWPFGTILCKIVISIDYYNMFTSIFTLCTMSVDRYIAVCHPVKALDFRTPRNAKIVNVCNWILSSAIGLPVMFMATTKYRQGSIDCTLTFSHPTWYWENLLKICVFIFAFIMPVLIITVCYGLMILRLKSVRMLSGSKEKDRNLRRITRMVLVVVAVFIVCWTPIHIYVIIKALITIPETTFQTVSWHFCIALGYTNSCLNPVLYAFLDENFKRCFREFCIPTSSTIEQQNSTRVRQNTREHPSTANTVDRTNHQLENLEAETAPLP
T2 sequence (P35372 whole entry): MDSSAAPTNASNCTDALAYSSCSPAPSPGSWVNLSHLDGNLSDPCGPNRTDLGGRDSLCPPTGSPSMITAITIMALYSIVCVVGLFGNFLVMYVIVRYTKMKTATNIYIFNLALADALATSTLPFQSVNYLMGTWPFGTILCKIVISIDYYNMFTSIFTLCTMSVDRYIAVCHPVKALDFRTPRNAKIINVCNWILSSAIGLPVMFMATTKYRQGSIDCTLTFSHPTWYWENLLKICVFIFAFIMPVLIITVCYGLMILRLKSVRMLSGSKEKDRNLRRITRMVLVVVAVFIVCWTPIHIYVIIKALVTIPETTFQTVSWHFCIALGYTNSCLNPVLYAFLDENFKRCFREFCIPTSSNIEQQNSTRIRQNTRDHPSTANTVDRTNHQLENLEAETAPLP
T1 sequence (P41143 whole entry): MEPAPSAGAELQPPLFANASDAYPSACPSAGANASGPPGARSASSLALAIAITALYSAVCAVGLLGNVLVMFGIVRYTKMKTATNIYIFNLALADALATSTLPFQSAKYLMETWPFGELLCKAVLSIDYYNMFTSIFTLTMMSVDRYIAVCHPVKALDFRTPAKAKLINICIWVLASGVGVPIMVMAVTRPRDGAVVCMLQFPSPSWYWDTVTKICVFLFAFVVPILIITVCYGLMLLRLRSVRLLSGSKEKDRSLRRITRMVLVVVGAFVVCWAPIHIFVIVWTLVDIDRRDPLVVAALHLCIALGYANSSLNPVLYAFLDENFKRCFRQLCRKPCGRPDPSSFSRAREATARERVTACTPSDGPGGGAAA

`CCN(C(=O)CCN1C[C@H](C)[C@@]2(C)C[C@H]1Cc1ccc(O)cc12)c1ccccc1`: the Ki was more than 5 µM in [1], 0.07 µM in experiment [2] and 0.136 µM on Mu-type opioid receptor [5]. Moreover, the results for the Ratio Ki (in experiment [3]; in the experiment filed under Rattus norvegicus [4]) were 0.51 and more than 36.7, respectively.
The like results for `C[C@H]1CN(CCC(=O)NCc2ccccc2)[C@@H]2Cc3ccc(O)cc3[C@]1(C)C2` were, in that order, more than 5 µM, 0.237 µM, 0.105 µM, 2.2 and more than 47.6.
For `C[C@@H](NC(=O)[C@@H](N)Cc1ccc(O)cc1)C(=O)NCC(=O)N(C)[C@@H](Cc1ccccc1)C(=O)NCCO` [DAMGO], the Ki is 2.67 µM in [1] and more than 5 µM in experiment [2].
For the compound `C[C@H]1CN(CC(=O)Nc2ccccc2)[C@@H]2Cc3ccc(O)cc3[C@]1(C)C2`, the Ki in experiment [1] was more than 5 µM; in experiment [2], more than 5 µM; on Mu-type opioid receptor [5], 0.722 µM. The Ratio Ki (in [3]; in the experiment listed under Rattus norvegicus [4]) was more than 6.9 in each case.
`C[C@H]1CN(CCC(=O)N(C)c2ccccc2)[C@@H]2Cc3ccc(O)cc3[C@]1(C)C2`: the Ki in experiment [1] was more than 5 µM; in experiment [2], 0.261 µM; at Mu-type opioid receptor [5] it was 0.065 µM. Moreover, the results for the Ratio Ki (in experiment [3]; in the experiment filed under Rattus norvegicus [4]) were 4 and more than 76.9, respectively.
`CCN(C(=O)CN1C[C@H](C)[C@@]2(C)C[C@H]1Cc1ccc(O)cc12)c1ccccc1`: the Ki in experiment [1] is more than 5 µM; in experiment [2], 0.335 µM; on Mu-type opioid receptor [5], 1.12 µM. The results for the Ratio Ki (in experiment [3]; in the experiment filed under Rattus norvegicus [4]) were 0.29 and more than 4.4, respectively.
On to `C[C@H]1CN(CCC(=O)NC2CCCCC2)[C@@H]2Cc3ccc(O)cc3[C@]1(C)C2`, for which the values for the Ki (in experiment [1]; in experiment [2]; at Mu-type opioid receptor [5]) were more than 5 µM, 0.501 µM and 0.056 µM, respectively. The values for the Ratio Ki (in experiment [3]; in the experiment listed under Rattus norvegicus [4]) were 8.9 and more than 89.2, respectively.
The like results for `C[C@H]1CN(CC(=O)N(C)c2ccccc2)[C@@H]2Cc3ccc(O)cc3[C@]1(C)C2` were, in that order, more than 5 µM, 0.339 µM, 1.37 µM, 0.24 and more than 3.6.
Turning to `C[C@H]1CN(CCC(=O)NC(C)(C)C)[C@@H]2Cc3ccc(O)cc3[C@]1(C)C2`, the figures for the Ki (in experiment [1]; in [2]; on Mu-type opioid receptor [5]) were more than 5 µM, 0.422 µM and 0.372 µM, respectively. Besides, the Ratio Ki in [3] is 1.1; in the experiment listed under Rattus norvegicus [4] it was more than 13.4.
The like results for `C[C@H]1CN(CC(=O)NC2CCCCC2)[C@@H]2Cc3ccc(O)cc3[C@]1(C)C2` were, in that order, more than 5 µM, 0.612 µM, 2.93 µM, 0.2 and more than 1.7.
For `C[C@H]1CN(CCC(=O)Nc2ccccc2)[C@@H]2Cc3ccc(O)cc3[C@]1(C)C2`, the Ki in experiment [1] was 0.0291 µM; in [2], 0.11 µM; on Mu-type opioid receptor [5] it was 0.00083 µM. In addition, the Imax in [6] is 83%; on Mu-type opioid receptor [8], 73%. For the same compound, the Ratio Ki is 132 in [3] and 33.8 in the experiment filed under Rattus norvegicus [4]. Besides, the IC50 on Mu-type opioid receptor [7] stood at 0.0048 µM; in experiment [10], 0.012 µM. The ED50 in the experiment on Rattus norvegicus [9] turned out to be 2.03 mg/kg.
Turning to `CN1CC[C@]23c4c5ccc(O)c4O[C@H]2[C@@H](O)C=C[C@H]3[C@H]1C5` [MORPHINE], the ED50 in the experiment with Rattus norvegicus [9] worked out at 2.7 mg/kg.
As for `C[C@H]1CN(CCC(=O)NCC2CCCCC2)[C@@H]2Cc3ccc(O)cc3[C@]1(C)C2`, the Ki in experiment [1] is more than 5 µM; in [2], 0.134 µM; at Mu-type opioid receptor [5], 0.107 µM. The Ratio Ki in [3] was 1.2; in the experiment listed under Rattus norvegicus [4], more than 46.7.
